M18AAP inhibitor: blocks P. falciparum M18 aspartyl aminopeptidase; recombinant PfM18AAP, H-Glu-NHMec fluorogenic cleavage; inhibition, % at 7.35 µM; 1.2% of 290,000 active;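 active = inhibition above the campaign mean inhibition over all tested compounds plus 3 SD, cut at about 28% in these data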;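 also: 0% = plate median of test compound wells and 100% = 2 mM ZnCl2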
EBNA-1 inhibitor: blocks EBNA-1 binding to DNA; EBNA-1 DNA binding, fluorescence polarization; inhibition, % at 14.8 µM; 0.34% of 300,000 active; in the data active = inhibition above about 28%
NS3 helicase inh: HCV NS3 helicase inhibition | NS3 helicase DNA unwinding, Cy5 molecular beacon fluorescence | inhibition, % at 10.9 µM | 0.56% of 290,000 active;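 active = inhibition above the mean of all tested compounds plus 3 SD, set per campaign, cut at about 35% in these data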;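 also: 0% = DMSO wells and 100% = thioflavine S control wells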
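Measured by: Cy5 fluorescence, 0 and 60 min reads / Assay system: NS3 helicase fragment of HCV / Control set: low DMSO, high thioflavine S at 110 µM / Times: 1 h reaction at 25 °C, ATP-initiated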
ALR inh: human ALR oxidase inhibition via reduced H2O2; inhibition, % (test concentration not listed); purified ALR, DTT oxidation, H2O2 HRP-luminol luminescence; 3.8% of 290,000 active; P55789;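 active = mean replicate inhibition above about 79%, with every replicate also reaching it, limit read from the data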
Target sequence (P55789 whole entry, looked up): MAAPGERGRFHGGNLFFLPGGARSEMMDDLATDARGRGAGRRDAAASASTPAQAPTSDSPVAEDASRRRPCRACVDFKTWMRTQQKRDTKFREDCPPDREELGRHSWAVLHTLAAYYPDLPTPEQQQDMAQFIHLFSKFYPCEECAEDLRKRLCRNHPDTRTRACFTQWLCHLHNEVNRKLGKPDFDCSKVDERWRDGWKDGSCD
HCV core dimer: HCV core protein dimerization inhibition; TR-FRET GST/Flag-core106 dimerization, 1536-well; inhibition, % at 5 µM; 0.33% of 300,000 active;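 active = inhibition above the mean of all tested compounds plus 3 SD, set per screening campaign, cut at about 45% in these data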
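Assay system: tagged HCV core106 pair (GST and Flag); medium: KF-containing HEPES buffer, pH 7.45, DTT, CHAPS, BSA; also added: Eu donor and XL665 acceptor anti-tag antibodies; dosing: 5 µM single dose; timing: compound-protein-antibody incubation 4 h at 22.5 °C; signal: TR-FRET 671 and 617 nm emission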
ZTA DNA inh: blocks Epstein-Barr virus ZTA, an EBNA-1 counter-screen | P03206 | ZTA-DNA binding, fluorescence polarization | inhibition, % at 11 µM | 0.15% of 320,000 active; in the data active = inhibition above about 33%
Target sequence (P03206 whole entry, looked up): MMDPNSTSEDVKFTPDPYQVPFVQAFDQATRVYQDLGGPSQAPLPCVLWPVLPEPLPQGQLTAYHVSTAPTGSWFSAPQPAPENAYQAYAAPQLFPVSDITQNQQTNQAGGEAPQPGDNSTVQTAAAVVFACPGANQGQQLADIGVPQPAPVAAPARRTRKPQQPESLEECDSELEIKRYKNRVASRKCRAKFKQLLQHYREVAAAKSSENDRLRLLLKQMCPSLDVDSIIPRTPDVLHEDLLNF
* = called active by the depositor; ? = inconclusive; / = not tested or not shown. In the library only some 5.2% were active in any assay of this set; here they are far more common.

SMILES	M18AAP inhibitor	EBNA-1 inhibitor	NS3 helicase inh	ALR inh	HCV core dimer	ZTA DNA inh
CC1(C)CC(=O)C(C(C2=C(O)CC(C)(C)CC2=O)c2ccc(O)c([N+](=O)[O-])c2)=C(O)C1	3	3	-1	97*	1	5
Cc1ccccc1CSc1nnnn1-c1ccc(C(N)=O)cc1	3	3	9	0	-5	-17
N#Cc1c(NC(=S)NC(=O)c2ccccc2)sc2c1CCN(CCc1ccccc1)C2	2	17	-39	-10	-10	2
Cc1ccc(NC(=S)NNC(=O)c2cccc([N+](=O)[O-])c2)cc1Cl	11	8	2	88*	5	3
O=[N+]([O-])c1ccc(N/N=C/c2cccs2)nc1	/	6	/	-12	-4	7
O=C(Nc1ccc(Cl)cc1)C1CCCN(S(=O)(=O)c2cnc[nH]2)C1 (stereo not drawn)	5	-2	2	96*	1	3
CCN(CC)CCNC(=S)Nc1ccc2nc(N3CCN(C)CC3)cc(C)c2c1	2	-3	-1	-1	-1	2
O=S(=O)(c1cccs1)n1cnc2ccccc21	-3	0	2	97*	-6	0
Fc1ccccc1N1CCN(CC2CCCCC2)CC1	0	1	7	/	11	14
NC(=O)N/N=C/c1c(Sc2nnnn2-c2ccccc2)nc2ccccn2c1=O	0	10	11	46	-2	13
Cc1cc(N2C(=O)C(O)=C(C(=O)c3cc4ccccc4o3)C2c2cccc(Br)c2)no1 (stereo not drawn)	23	8	18	98*	-6	14
CC(C)CC(O)(CC(C)C)C(=O)NNc1ccccc1	5	-9	4	99*	-7	-8
O=C(c1cc(C2CC2)on1)N1CCCC(N2CCN(c3ccc(F)cc3)CC2)C1 (stereo not drawn)	5	-1	18	43	2	-28
C/C(=N\NC(=O)c1cc(O)ccc1O)c1cccc(NC(=O)c2cccc(Cl)c2)c1	16	5	24	90*	-7	-4
CCCCNC(=O)/C(C#N)=C/c1ccc(-c2ccc(S(=O)(=O)N3CCOCC3)cc2)o1	3	-9	5	-56	11	44*
Nc1ccn(CC(=O)NCCc2ccccn2)c(=O)n1	/	/	/	-2	/	6
CNc1nc(N)c([N+](=O)[O-])c(Nc2cccc(Cl)c2)n1	-3	-7	15	/	9	13
Cc1ccc(-c2nc3ncccn3c2Nc2ccccc2C)o1	-55	-15	-11	98*	3	-13
COc1ccc(OC)c(NCc2nnc(-c3ccccc3)o2)c1	-4	/	1	99*	/	/
C=CCNC(=O)c1ccc(CSc2nc3ccccc3s2)cc1	2	-1	2	99*	6	8
Cc1sc2nc(CSCC(=O)NC3(C#N)CCCCC3)[nH]c(=O)c2c1C	/	/	/	95*	/	3
ClCC1NCC(c2ccccc2Cl)c2c1[nH]c1ccccc21 (stereo not drawn)	3	-9	-33	98*	-4	2
COc1ccc(NCc2ccc3c(c2)OCO3)cc1Cl	1	-14	-2	97*	-6	-16
CC(=O)c1ccc(NC(=O)C(C)Sc2n[nH]c(-c3cccnc3)n2)cc1 (stereo not drawn)	0	6	11	2	4	-5
O=C(Nc1ccc(F)cc1)c1ccc(C(=O)N2CCCC(O)C2)cc1 (stereo not drawn)	/	4	/	-9	0	13
SMILES	M18AAP inhibitor	EBNA-1 inhibitor	NS3 helicase inh	ALR inh	HCV core dimer	ZTA DNA inh
O=C(CNS(=O)(=O)c1ccc(Br)cc1)Nc1ccc2c(c1)OCCO2	-4	/	-1	/	/	/
C[C@H](CO)N1C[C@H](C)[C@@H](CN(C)C(=O)NC2CCCCC2)Oc2ccc(NS(=O)(=O)c3ccc(F)cc3)cc2C1=O	/	/	/	2	/	/
Fc1ccc(-c2csc(-c3ccncc3)n2)cc1	-2	-9	-15	4	2	-5
O=C(c1ccccc1Br)N(Cc1ccccc1)c1ccccc1	0	13	-4	-2	14	7
COc1ccc(S(=O)(=O)NCCc2nnc3ccc(SCC(=O)Nc4nc(C)cs4)nn23)cc1	4	-9	-7	89*	-14	-12
CCc1ccc(NC(=O)CSc2nc3ccccc3nc2N2CCCC2)cc1	2	4	-18	88*	1	-1
COc1ccc2oc3cc(C)[n+]([O-])c(-c4ccc(C)cc4)c3c2c1	9	0	4	93*	-1	6
CC(C)c1ccc(NC2CCCN(C(=O)c3ccnn3C)C2)cc1 (stereo not drawn)	-1	8	1	?	-2	11
Cc1cc(/C=N/NC(=O)c2ccncc2)c(C)n1-c1ccccc1	2	-9	13	/	-2	0
C/C(=N\NC(=S)Nc1c(C)cccc1C)c1ccc(O)cc1	2	-6	3	87*	0	-2
Fc1ccc(Nc2c3c(nc4ccccc24)CCC3)cc1	6	3	3	95*	6	4
Cc1ccc(-c2nc(CS(=O)CC(=O)NCCN(CC(C)C)CC(C)C)c(C)o2)cc1 (stereo not drawn)	0	2	4	99*	-4	-8
O=C(COC(=O)C1CCCCC1)Nc1ccc(N2CCCCC2)cc1	-9	1	-52	88*	1	-5
CCOCCn1c(CN2CCN(c3cccc(Cl)c3)CC2)nc2c1c(=O)n(C)c(=O)n2C	-7	-1	-10	/	-3	-2
N#CC1=C(C2CC2)CC(c2ccccc2)C(C#N)=C1N (stereo not drawn)	1	2	13	4	-7	-6
S=C(NCc1ccncc1)Nc1ccc(Br)cc1Cl	7	2	-5	3	0	7
CC(OC(=O)CC1CC2CCC1C2)C(=O)Nc1cccc(S(=O)(=O)N2CCOCC2)c1 (stereo not drawn)	/	3	/	-4	-5	-17
CCN(CC)c1ccc(C(=O)OCc2cc(=O)oc3cc(O)ccc23)cc1	6	1	11	0	50*	-6
C=CCn1c(SCC(=O)NC2CCS(=O)(=O)C2)nc2scc(C3CC3)c2c1=O (stereo not drawn)	1	-11	-15	11	8	-37
CCOC(=O)C1C(c2ccc(O)c(OCC)c2)NC(=S)NC1(O)C(F)(F)F (stereo not drawn)	-2	13	-4	33	-3	-9
O=C(O)C1CC=CCC1C(=O)Nc1ccc2c(c1)CCC2 (stereo not drawn)	-1	7	-3	18	-6	14
Cc1ccc(C2(C)NC(=O)N(CC(=O)Nc3ccccc3C(=O)NC3CCCC3)C2=O)cc1 (stereo not drawn)	/	6	/	3	0	4
CCOc1ccccc1C1C(C#N)=C(N)SC(N)=C1C#N	6	-7	5	13	33	4
COc1ccccc1NC(=O)CSC1=NCCN1	-1	8	2	98*	-1	14
C/C=C\C=C/C(=O)Nc1cccc(C2=NOC3(C2)C[C@@H](C(N)=O)N(C(=O)/C=C/C=C\C)C3)c1 (stereo partly drawn)	/	1	/	4	39	4

Compound activity deposited in PubChem by several laboratories.
